Measurements: ChEMBL document CHEMBL1124270, “Quinolone antibacterial agents. Synthesis and structure-activity relationships of 8-substituted quinoline-3-carboxylic acids and 1,8-naphthyridine-3-carboxylic acids” (1988)
In brackets after ≈: the same amount, converted by molar mass.

Tests used:
Assay type in all cases: functional
Escherichia coli [1] = experiment: Minimum concentration needed to produce linear DNA at an intensity relative to oxolinic at 10 ug/mL in Escherichia coli H560 in vitro.
Summary of the method: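 DNA gyrase cleavage test, run as previously described: end point is the lowest drug level (µg/mL) that yields linear DNA at a band intensity matching oxolinic acid at 10 µg/mL. Values come from duplicate or triplicate experiments and are stated as accurate to ±50%.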

Streptococcus pneumoniae = experiment: Minimum inhibitory concentration against Streptococcus pneumoniae SV-1 in vitro.
Staphylococcus aureus [2] = experiment: Minimum inhibitory concentration against Staphylococcus aureus H228 in vitro.
Enterococcus faecalis = experiment: Minimum inhibitory concentration against Streptococcus faecalis MGH-2 in vitro.
Streptococcus pyogenes = experiment: Minimum inhibitory concentration against Streptococcus pyogenes C203 in vitro.
Enterobacter cloacae = experiment: Minimum inhibitory concentration against Enterobacter cloacae HA 2646 in vitro.
Klebsiella pneumoniae = experiment: Minimum inhibitory concentration against Klebsiella pneumoniae MGH-2 in vitro.
Staphylococcus aureus [3] = experiment: Minimum inhibitory concentration against Staphylococcus aureus UC-76 in vitro.
Escherichia coli [4] = experiment: Minimum inhibitory concentration against Escherichia coli vogel in vitro.
Escherichia coli [5] = experiment: Minimum inhibitory concentration against Escherichia coli H560 in vitro.
Pseudomonas aeruginosa = experiment: Minimum inhibitory concentration against Pseudomonas aeruginosa UI-18 in vitro.
Providencia rettgeri = experiment: Minimum inhibitory concentration against Providencia rettgeri H1771 in vitro.
Staphylococcus aureus [6] = experiment: In vivo potency against Staphylococcus aureus using mouse protection assay following s.c. administration.; conditions: sc, read-out: PD50
Staphylococcus aureus [7] = experiment: In vivo potency against Staphylococcus aureus using mouse protection assay following p.o. administration.; conditions: po, read-out: PD50
Mus musculus [8] = experiment: In vivo potency against Escherichia coli vogel using mouse protection assay when given perorally; conditions: po, read-out: PD50
Mus musculus [9] = experiment: In vivo potency against Escherichia coli vogel using mouse protection assay when given subcutaneously; conditions: sc, read-out: PD50

| SMILES | DNA cleavage conc (gyrase) (Escherichia coli [1]) [µg/mL] | MIC (Streptococcus pneumoniae) [µg/mL] | MIC (Staphylococcus aureus [2]) [µg/mL] | MIC (Enterococcus faecalis) [µg/mL] | MIC (Streptococcus pyogenes) [µg/mL] | MIC (Enterobacter cloacae) [µg/mL] | MIC (Klebsiella pneumoniae) [µg/mL] | MIC (Staphylococcus aureus [3]) [µg/mL] | MIC (Escherichia coli [4]) [µg/mL] | MIC (Escherichia coli [5]) [µg/mL] | MIC (Pseudomonas aeruginosa) [µg/mL] | MIC (Providencia rettgeri) [µg/mL] | ED50 (Staphylococcus aureus [6]) [mg/kg] | ED50 (Staphylococcus aureus [7]) [mg/kg] | ED50 (Mus musculus [8]) [mg/kg] | ED50 (Mus musculus [9]) [mg/kg] |
| --- | --- | --- | --- | --- | --- | --- | --- | --- | --- | --- | --- | --- | --- | --- | --- | --- |
| CCNCC1CCN(c2c(F)cc3c(=O)c(C(=O)O)cn(C4CC4)c3c2Cl)C1 (centres undefined) | 0.1 | 0.003 (≈ 0.00736 µM) | 0.013 (≈ 0.0319 µM) | 0.013 (≈ 0.0319 µM) | 0.006 (≈ 0.0147 µM) | 0.05 (≈ 0.123 µM) | 0.1 (≈ 0.245 µM) | 0.003 (≈ 0.00736 µM) | 0.05 (≈ 0.123 µM) | 0.025 (≈ 0.0613 µM) | 0.8 (≈ 1.96 µM) | 0.2 (≈ 0.49 µM) | – | – | – | – |
| CC(C)NCC1CCN(c2nc3c(cc2F)c(=O)c(C(=O)O)cn3C2CC2)C1 (centres undefined) | 2.5 | 0.2 (≈ 0.515 µM) | 0.2 (≈ 0.515 µM) | 0.2 (≈ 0.515 µM) | 0.2 (≈ 0.515 µM) | 0.2 (≈ 0.515 µM) | 0.4 (≈ 1.03 µM) | 0.1 (≈ 0.257 µM) | 0.2 (≈ 0.515 µM) | 0.1 (≈ 0.257 µM) | 0.8 (≈ 2.06 µM) | 1.6 (≈ 4.12 µM) | 16 | 35 | 8 | 2 |
| CCNCC1CCN(c2c(F)cc3c(=O)c(C(=O)O)cn(C4CC4)c3c2[N+](=O)[O-])C1.Cl (centres undefined) | – | 0.1 | 0.4 | 0.4 | 0.2 | 0.4 | 0.8 | 0.1 | 0.4 | 0.4 | 6.3 | 1.6 | – | – | – | – |
| O=C(O)c1cn(C2CC2)c2c(Cl)c(N3CCNCC3)c(F)cc2c1=O | 0.5 | 0.1 (≈ 0.273 µM) | 0.1 (≈ 0.273 µM) | 0.4 (≈ 1.09 µM) | 0.2 (≈ 0.547 µM) | 0.025 (≈ 0.0683 µM) | 0.05 (≈ 0.137 µM) | 0.05 (≈ 0.137 µM) | 0.025 (≈ 0.0683 µM) | 0.025 (≈ 0.0683 µM) | 0.4 (≈ 1.09 µM) | 0.1 (≈ 0.273 µM) | – | – | 0.8 | 0.4 |
| CNCC1CCN(c2c(F)cc3c(=O)c(C(=O)O)cn4c3c2OCC4C)C1 (centres undefined) | 1 | 0.1 (≈ 0.266 µM) | 0.4 (≈ 1.07 µM) | 0.1 (≈ 0.266 µM) | 0.05 (≈ 0.133 µM) | 0.4 (≈ 1.07 µM) | 0.4 (≈ 1.07 µM) | 0.025 (≈ 0.0666 µM) | 0.2 (≈ 0.533 µM) | 0.2 (≈ 0.533 µM) | 1.6 (≈ 4.26 µM) | 3.1 (≈ 8.26 µM) | – | – | – | – |
| CC1COc2c(N3CCC(CN)C3)c(F)cc3c(=O)c(C(=O)O)cn1c23 (centres undefined) | 0.5 | 0.025 (≈ 0.0692 µM) | 0.2 (≈ 0.553 µM) | 0.1 (≈ 0.277 µM) | 0.025 (≈ 0.0692 µM) | 0.2 (≈ 0.553 µM) | 0.4 (≈ 1.11 µM) | 0.05 (≈ 0.138 µM) | 0.2 (≈ 0.553 µM) | 0.05 (≈ 0.138 µM) | 1.6 (≈ 4.43 µM) | 0.8 (≈ 2.21 µM) | – | – | > 100 | – |
| Cl.O=C(O)c1cn(C2CC2)c2c([N+](=O)[O-])c(N3CCNCC3)c(F)cc2c1=O | – | 12.5 | 1.6 | 6.3 | 12.5 | 0.2 | 0.8 | 0.4 | 0.2 | 0.4 | 1.6 | 3.1 | – | – | 10 | 3 |
| Nc1c(N2CCNCC2)c(F)cc2c(=O)c(C(=O)O)cn(C3CC3)c12 | 2.5 | 12.5 (≈ 36.1 µM) | 6.3 (≈ 18.2 µM) | 12.5 (≈ 36.1 µM) | 6.3 (≈ 18.2 µM) | 0.4 (≈ 1.15 µM) | 0.8 (≈ 2.31 µM) | 0.8 (≈ 2.31 µM) | 0.4 (≈ 1.15 µM) | 0.2 (≈ 0.577 µM) | 0.8 (≈ 2.31 µM) | 0.4 (≈ 1.15 µM) | – | – | 58 | 2 |
| CCNCC1CCN(c2c(F)cc3c(=O)c(C(=O)O)cn4c3c2OCC4C)C1 (centres undefined) | 0.5 | 0.05 (≈ 0.128 µM) | 0.2 (≈ 0.514 µM) | 0.1 (≈ 0.257 µM) | 0.05 (≈ 0.128 µM) | 0.2 (≈ 0.514 µM) | 0.4 (≈ 1.03 µM) | 0.025 (≈ 0.0642 µM) | 0.1 (≈ 0.257 µM) | 0.05 (≈ 0.128 µM) | 0.8 (≈ 2.05 µM) | 0.8 (≈ 2.05 µM) | – | – | > 100 | 11 |
| Cl.Nc1c(N2CCC(N)C2)c(F)cc2c(=O)c(C(=O)O)cn(C3CC3)c12 (centres undefined) | 18 | 3.1 | 3.1 | 3.1 | 3.1 | 0.2 | 0.4 | 0.4 | 0.4 | 0.1 | 1.6 | 0.8 | – | – | 50 | 6 |
| CCNCC1CCN(c2cc3c(cc2F)c(=O)c(C(=O)O)cn3C2CC2)C1.Cl (centres undefined) | 1 | 0.2 | 0.4 | 0.2 | 0.05 | 0.4 | 0.2 | 0.013 | 0.2 | 0.05 | 1.6 | 0.8 | – | – | 35 | – |
| O=C(O)c1cn(C2CC2)c2nc(N3CCNCC3)c(F)cc2c1=O | 1 | 1.6 (≈ 4.81 µM) | 1.6 (≈ 4.81 µM) | 1.6 (≈ 4.81 µM) | 1.6 (≈ 4.81 µM) | 0.1 (≈ 0.301 µM) | 0.1 (≈ 0.301 µM) | 0.4 (≈ 1.2 µM) | 0.05 (≈ 0.15 µM) | 0.05 (≈ 0.15 µM) | 0.2 (≈ 0.602 µM) | 0.2 (≈ 0.602 µM) | 6 | 14 | 0.7 | 0.4 |
| CC(C)NCC1CCN(c2cc3c(cc2F)c(=O)c(C(=O)O)cn3C2CC2)C1.Cl (centres undefined) | – | 0.025 | 0.2 | 0.1 | 0.05 | 0.1 | 0.2 | 0.025 | 0.1 | 0.05 | 3.1 | 0.8 | – | – | 25 | 4 |
| CNCC1CCN(c2c(F)cc3c(=O)c(C(=O)O)cn(C4CC4)c3c2N)C1.Cl (centres undefined) | 5 | 1.6 | 1.6 | 1.6 | 0.4 | 3.1 | 3.1 | 0.2 | 0.8 | 1.6 | 6.3 | 6.3 | – | – | – | – |
| CC1COc2c(N3CCC(CN(C)C)C3)c(F)cc3c(=O)c(C(=O)O)cn1c23.Cl (centres undefined) | 1 | 0.05 | 0.2 | 0.4 | 0.05 | 0.4 | 0.4 | 0.05 | 0.2 | 0.2 | 3.1 | 0.8 | – | – | – | – |
| CN(C)CC1CCN(c2c(F)cc3c(=O)c(C(=O)O)cn(C4CC4)c3c2N)C1.Cl (centres undefined) | 5 | 0.4 | 0.2 | 0.4 | 0.4 | 0.2 | 0.8 | 0.1 | 0.4 | 0.4 | 3.1 | 0.8 | 81 | 100 | 9 | 4 |
| Cl.NC1CCN(c2c(F)cc3c(=O)c(C(=O)O)cn(C4CC4)c3c2[N+](=O)[O-])C1 (centres undefined) | – | 1.6 | 0.8 | 1.6 | 1.6 | 0.2 | 0.4 | 0.2 | 0.2 | 0.4 | 1.6 | 0.8 | – | – | 30 | 9 |
| CC1COc2c(N3CCC(N)C3)c(F)cc3c(=O)c(C(=O)O)cn1c23.Cl (centres undefined) | 0.75 | 0.8 | 1.6 | 1.6 | 0.2 | 0.4 | 0.4 | 0.1 | 0.4 | 0.2 | 0.4 | 0.8 | – | – | 25 | 2 |
| CNCC1CCN(c2cc3c(cc2F)c(=O)c(C(=O)O)cn3C2CC2)C1 (centres undefined) | 0.5 | 0.05 (≈ 0.139 µM) | 0.2 (≈ 0.556 µM) | 0.1 (≈ 0.278 µM) | 0.05 (≈ 0.139 µM) | 0.2 (≈ 0.556 µM) | 0.2 (≈ 0.556 µM) | 0.025 (≈ 0.0696 µM) | 0.1 (≈ 0.278 µM) | 0.1 (≈ 0.278 µM) | 0.8 (≈ 2.23 µM) | 0.4 (≈ 1.11 µM) | – | – | 35 | – |
| NCC1CCN(c2cc3c(cc2F)c(=O)c(C(=O)O)cn3C2CC2)C1 (centres undefined) | 0.5 | 0.003 (≈ 0.00869 µM) | 0.025 (≈ 0.0724 µM) | 0.025 (≈ 0.0724 µM) | 0.025 (≈ 0.0724 µM) | 0.05 (≈ 0.145 µM) | 0.05 (≈ 0.145 µM) | 0.006 (≈ 0.0174 µM) | 0.05 (≈ 0.145 µM) | 0.006 (≈ 0.0174 µM) | 0.8 (≈ 2.32 µM) | 0.2 (≈ 0.579 µM) | – | – | > 100 | 2 |
| CCNCC1CCN(c2c(F)cc3c(=O)c(C(=O)O)cn(C4CC4)c3c2N)C1.Cl.Cl (centres undefined) | 2.5 | 0.4 | 0.8 | 0.2 | 0.2 | 0.4 | 0.8 | 0.05 | 0.4 | 0.8 | 3.1 | 1.6 | – | – | – | – |
| CC(C)NCC1CCN(c2c(F)cc3c(=O)c(C(=O)O)cn4c3c2OCC4C)C1 (centres undefined) | – | 0.05 (≈ 0.124 µM) | 0.05 (≈ 0.124 µM) | 0.05 (≈ 0.124 µM) | 0.2 (≈ 0.496 µM) | 0.4 (≈ 0.991 µM) | 0.8 (≈ 1.98 µM) | 0.4 (≈ 0.991 µM) | 0.2 (≈ 0.496 µM) | 0.4 (≈ 0.991 µM) | 0.2 (≈ 0.496 µM) | 3.1 (≈ 7.68 µM) | – | – | 8 | 2 |
